Measured values collected from several papers.
Compare with care: the assays were run in different laboratories.
Target: Dual specificity tyrosine-phosphorylation-regulated kinase 1A (DYRK1A, Homo sapiens, UniProt Q13627)

`Nc1ncc(-c2nc(N3CCOCC3)nc(N3CCOCC3)n2)c(C(F)F)n1` gave a remaining binding of 48% (cell-free assay, competition with immobilised ligand; 10 µM).
`N#CC1(c2ccccn2)CCN(Cc2cc(C(=O)O)c(=O)n3ccccc23)CC1` has a remaining binding of 97% (cell-free assay, competition with immobilised ligand; 1 µM).
The remaining activity of `CC(C)(C)c1cc(C=C(C#N)C#N)cc(Br)c1O` is reported as 95.4% (enzyme activity, inhibitor; 0.5 µM).
`COc1cc(Nc2ncc(F)c(Nc3ccc4c(n3)NC(=O)C(C)(C)O4)n2)cc(OC)c1OC` gave an inhibition of 91% (binding, competition with immobilised ligand; 10 µM).
The remaining binding of `Cn1cncc1[C@](O)(COc1ccc(C#N)cc1-c1ccc(OC(F)(F)F)cc1)c1ccc(C#N)cc1` is reported as 81% (cell-free assay, competition with immobilised ligand; 1 µM).
The remaining signal of `O=c1[nH]c2ccccc2n1C1CCN(Cc2ccc(-c3[nH]c4cc5ncnc5cc4nc3-c3ccccc3)cc2)CC1` is reported as 101% (cell-free assay; 0.5 µM).
The inhibition of `Cn1cc(-c2cccc(N3CCc4c(sc5c4CC(C)(C)C5)C3=O)c2CO)cc(Nc2ccncn2)c1=O` is reported as 5% (enzyme activity, inhibitor; 1 µM).
`Cc1nn(C)cc1-c1nc2c(N3CCN(Cc4ccc(Cl)cc4)CC3)c(Cl)cnc2[nH]1` has a remaining binding of 82% (binding, competition with immobilised ligand; 1 µM).
`COc1ncccc1-c1cnn2ccc(N3CCN(C(=O)OC(C)C)CC3)nc12` gave a remaining binding of 95% (binding, competition with immobilised ligand; 1 µM).
With `Cn1cc(-c2cc(F)cc(N3CCn4c(cc5c4CCCC5)C3=O)c2CO)cc(Nc2ccc(N3CCN(C4COC4)CC3)cn2)c1=O` the inhibition was 4% (enzyme activity, inhibitor; 0.1 µM).
